Results gathered from unrelated publications.
Lines come from different studies, so protocols differ.
Target: Serine/threonine-protein kinase VRK2 (VRK2, Homo sapiens, UniProt Q86Y07)

SMILES | read-out | mode | technique | cells | tested at | measurement | value
Cn1c2c(c3ccc(Cl)c(Cl)c31)C(C#N)C1(CCCC1)NC2=O (stereo not drawn) | thermal stability |  | DSF |  | 10 µM | ΔTm | -0.2 °C
CC(C)(O)[C@H]1CC[C@H](Nc2ccc3ncc(-c4cccc(C(F)(F)F)c4)n3n2)CC1 | enzyme activity | inhibitor |  |  | 1 µM | remaining activity | 81.2%
COc1ccc2c(c1)O[C@H](c1ccc(OC)c(OC)c1)C[C@@H]2NC(=O)C1(c2ccc3c(c2)OC(F)(F)O3)CC1 | cell-free assay |  | competition with immobilised ligand |  | 1 µM | remaining binding | 82%
COc1cc(Cl)c(C(=O)N[C@@H](CN[C@H]2CC[C@@H](N)CC2)Cc2ccc(C#N)cc2)cc1-c1ccc(CN[C@H](C)c2ccc(C)cc2)o1 | enzyme activity | inhibitor |  |  | 1 µM | remaining activity | 91%
C[C@H](c1ccc(F)cc1)N(Cc1cccc(C(=O)O)c1)C(=O)c1cnc2ccccc2c1 | cell-free assay |  | competition with immobilised ligand |  | 1 µM | remaining binding | 100%
N#CC1c2c([nH]c3c(Cl)c(Cl)ccc23)C(=O)NC12CCCCC2 (racemic) | thermal stability |  | DSF |  | 10 µM | ΔTm | -0.3 °C
CN(C)CC#Cc1ccc(OCCCc2sc(N3CCc4cccc(C(=O)Nc5nc6ccccc6s5)c4C3)nc2C(=O)O)c(F)c1 | cell-free assay |  | competition with immobilised ligand |  | 1 µM | remaining binding | 100%
Cc1sc(C(=O)NC2COC2)cc1-n1cc(NC(=O)Nc2c(F)cccc2Cl)cn1 | enzyme activity | inhibitor |  |  | 10 µM | remaining activity | 102%
Cc1ccc(Nc2nccc(N(C)c3ccc4c(C)n(C)nc4c3)n2)cc1S(N)(=O)=O | enzyme activity | inhibitor |  |  | 0.3 µM | inhibition | -16%
Cc1cc(NC(=O)c2cccc3cc(-c4cccc5[nH]nc(N)c45)ccc23)ccc1F | enzyme activity | inhibitor |  |  | 0.1 µM | activity vs control | 89%
CC(C)(C)c1nc(-c2cccc(NS(=O)(=O)c3c(F)cccc3F)c2F)c(-c2ccnc(N)n2)s1 | enzyme activity | inhibitor | radiometric |  | 1 µM | remaining activity | 103%
C[C@H](NC(=O)c1cnc2n1[C@](C)(Cc1ccc(C#N)cc1)C(=O)N2c1cc(Cl)c(F)c(Cl)c1)C(=O)NC1(c2ccccn2)CC1 | cell-free assay |  | competition with immobilised ligand |  | 1 µM | remaining binding | 100%
CCN(CC)c1ccc(C2=NNC(=O)CC2C)cc1[N+](=O)[O-] (stereo not drawn) | enzyme activity | inhibitor |  |  | 10 µM | remaining activity | 95%
CNC(=O)c1cc(Oc2ccc(NC(=O)Nc3ccc(Cl)c(C(F)(F)F)c3)cc2)ccn1 | enzyme activity | inhibitor |  |  | 0.3 µM | inhibition | -15%
Cn1c2c(Cl)c(Cl)ccc2c2cc[nH]c(=O)c21 | thermal stability |  | DSF |  | 10 µM | ΔTm | 0 °C
CCN(CC)CCNC(=O)c1c(C)[nH]c(/C=C2\C(=O)Nc3ccc(F)cc32)c1C | enzyme activity | inhibitor |  |  | 0.3 µM | inhibition | -19%
CCN1CCC2(CC1)NC(=O)c1c(c3ccc(Cl)c(Cl)c3n1C)C2C#N (racemic) | thermal stability |  | DSF |  | 10 µM | ΔTm | 0.1 °C
CCN1CCN(Cc2ccc(NC(=O)c3ccc(C)c(Oc4ccnc5[nH]ccc45)c3)cc2C(F)(F)F)CC1 | target engagement in cells | inhibitor | chemoproteomics | Huh-7 | 1 µM | inhibition | -14.2%
COc1ccc2c(O[C@@H]3C[C@H]4C(=O)N[C@]5(C(=O)O)CC5/C=C\CCCCC[C@H](NC(=O)OC5CCCC5)C(=O)N4C3)cc(-c3csc(NC(=O)C(C)C)n3)nc2c1C (stereo partly drawn) | cell-free assay |  | competition with immobilised ligand |  | 1 µM | remaining binding | 79%
Cn1c2c(Cl)c(Cl)ccc2c2cc(N)[nH]c(=O)c21 | thermal stability |  | DSF |  | 10 µM | ΔTm | 0.3 °C
CS(=O)(=O)N1CCCC(NC(=O)[C@H](CCC2CCCCC2)NC(=O)c2ccc(CNC(=O)c3cnc4ccccn34)cc2)C1 (stereo partly drawn) | cell-free assay |  | competition with immobilised ligand |  | 0.1 µM | remaining binding | 76%
Cc1ccc(NC(=O)c2ccc(C)c(C(F)(F)F)c2)cc1C#Cc1nn(C2CCC(O)CC2)c2ncnc(N)c12 (stereo not drawn) | cell-free assay |  |  |  | 10 µM | remaining signal | 85%
O=C(O)[C@H]1[C@H](Cn2nnc3ccccc3c2=O)CC[C@@H]1C(=O)c1ccc(OCCC2CCOCC2)cc1 | cell-free assay |  | competition with immobilised ligand |  | 1 µM | remaining binding | 80%
Cn1c2c(Cl)c(Cl)ccc2c2cn[nH]c(=O)c21 | thermal stability |  | DSF |  | 10 µM | ΔTm | 0 °C
